{"source": "ChEMBL document CHEMBL5724801", "about": "“EUbOPEN Chemogenomics Library - Multiplex” (2024)", "tested_on": "Fibroblast", "test": "Multiplex assay against human fibroblast", "format": "toxicity, cell-based", "outline": "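Live cells carried four stains from seeding: Hoechst33342, BioTracker Green Microtubule Cytoskeleton Dye, MitoTracker Red and Annexin V Alexa Fluor 680. They were imaged on a CQ1 microscope at 37°C and 5% CO2 after compound addition. Using CellPathfinder machine-learning gating, cells were split into Hoechst high-intensity objects or normal cells, normal cells into healthy, pyknosed or fragmented nuclei, and pyknosed cells into mitotic or apoptotic; tubulin, mitochondrial-mass and membrane-permeability phenotypes are per cents of healthy-nucleus cells.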", "key": {"[1]": {"settings": "12 h, 1 µM, compound concentration 1 uM"}, "[2]": {"settings": "12 h, 10 µM, compound concentration 10 uM"}, "[3]": {"settings": "24 h, 1 µM, compound concentration 1 uM"}, "[4]": {"settings": "24 h, 10 µM, compound concentration 10 uM"}, "[5]": {"settings": "48 h, 1 µM, compound concentration 1 uM"}, "[6]": {"settings": "48 h, 10 µM, compound concentration 10 uM"}}, "note": "“And” between values parts separate entries of the source, which are not always exact repeats. Equal values may be shown once.", "data": [{"compound": "CN(C)CCCc1cc(C(=O)Nc2ccc(-c3ccncc3)cc2)ccc1O.Cl.Cl", "values": [{"measurement": "Population Apoptotic (%)", "setting": "[1]", "value": "31% and 44%"}, {"measurement": "Population Fragmented Nuclei (%)", "setting": "[1]", "value": "15% and 22%"}, {"measurement": "Population Healthy Nuclei (%)", "setting": "[1]", "value": "65% and 52%"}, {"measurement": "Population Hoechst High Intensity Objects (%)", "setting": "[1]", "value": "4% and 2%"}, {"measurement": "Population Membrane Permeable-Phenotype (%)", "setting": "[1]", "value": "0% and 4%"}, {"measurement": "Population Mitochondria Different-Phenotype (%)", "setting": "[1]", "value": "7% and 4%"}, {"measurement": "Population Mitotic Cells (%)", "setting": "[1]", "value": "68% and 55%"}, {"measurement": "Population Normal (%)", "setting": "[1]", "value": "95% and 97%"}, {"measurement": "Population Pyknosed Nuclei (%)", "setting": "[1]", "value": "18% and 24%"}, {"measurement": "Population Tubulin-Different-Phenotype (%)", "setting": "[1]", "value": "22% and 40%"}, {"measurement": "Total Cell Count", "setting": "[1]", "value": "122 and 120"}, {"measurement": "Population Apoptotic (%)", "setting": "[2]", "value": "68% and 48%"}, {"measurement": "Population Fragmented Nuclei (%)", "setting": "[2]", "value": "33% and 31%"}, {"measurement": "Population Healthy Nuclei (%)", "setting": "[2]", "value": "58% and 51%"}, {"measurement": "Population Hoechst High Intensity Objects (%)", "setting": "[2]", "value": "7% and 4%"}, {"measurement": "Population Membrane Permeable-Phenotype (%)", "setting": "[2]", "value": "0% and 4%"}, {"measurement": "Population Mitochondria Different-Phenotype (%)", "setting": "[2]", "value": "15% and 6%"}, {"measurement": "Population Mitotic Cells (%)", "setting": "[2]", "value": "31% and 51%"}, {"measurement": "Population Normal (%)", "setting": "[2]", "value": "92% and 95%"}, {"measurement": "Population Pyknosed Nuclei (%)", "setting": "[2]", "value": "7% and 17%"}, {"measurement": "Population Tubulin-Different-Phenotype (%)", "setting": "[2]", "value": "43% and 45%"}, {"measurement": "Total Cell Count", "setting": "[2]", "value": "305 and 236"}, {"measurement": "Population Apoptotic (%)", "setting": "[3]", "value": "30% and 37%"}, {"measurement": "Population Fragmented Nuclei (%)", "setting": "[3]", "value": "16% and 22%"}, {"measurement": "Population Healthy Nuclei (%)", "setting": "[3]", "value": "66% and 50%"}, {"measurement": "Population Hoechst High Intensity Objects (%)", "setting": "[3]", "value": "1% and 4%"}, {"measurement": "Population Membrane Permeable-Phenotype (%)", "setting": "[3]", "value": "2% and 1%"}, {"measurement": "Population Mitochondria Different-Phenotype (%)", "setting": "[3]", "value": "3% and 7%"}, {"measurement": "Population Mitotic Cells (%)", "setting": "[3]", "value": "70% and 62%"}, {"measurement": "Population Normal (%)", "setting": "[3]", "value": "98% and 95%"}, {"measurement": "Population Pyknosed Nuclei (%)", "setting": "[3]", "value": "17% and 27%"}, {"measurement": "Population Tubulin-Different-Phenotype (%)", "setting": "[3]", "value": "25% and 45%"}, {"measurement": "Total Cell Count", "setting": "[3]", "value": "119 and 111"}, {"measurement": "Population Apoptotic (%)", "setting": "[4]", "value": "47% and 42%"}, {"measurement": "Population Fragmented Nuclei (%)", "setting": "[4]", "value": "30% and 31%"}, {"measurement": "Population Healthy Nuclei (%)", "setting": "[4]", "value": "63% and 53%"}, {"measurement": "Population Hoechst High Intensity Objects (%)", "setting": "[4]", "value": "6% and 4%"}, {"measurement": "Population Membrane Permeable-Phenotype (%)", "setting": "[4]", "value": "0% and 5%"}, {"measurement": "Population Mitochondria Different-Phenotype (%)", "setting": "[4]", "value": "11% and 5%"}, {"measurement": "Population Mitotic Cells (%)", "setting": "[4]", "value": "52% and 57%"}, {"measurement": "Population Normal (%)", "setting": "[4]", "value": "93% and 95%"}, {"measurement": "Population Pyknosed Nuclei (%)", "setting": "[4]", "value": "5% and 14%"}, {"measurement": "Population Tubulin-Different-Phenotype (%)", "setting": "[4]", "value": "40% and 42%"}, {"measurement": "Total Cell Count", "setting": "[4]", "value": "339 and 242"}, {"measurement": "Population Apoptotic (%)", "setting": "[5]", "value": "62% and 50%"}, {"measurement": "Population Fragmented Nuclei (%)", "setting": "[5]", "value": "28% and 23%"}, {"measurement": "Population Healthy Nuclei (%)", "setting": "[5]", "value": "59% and 54%"}, {"measurement": "Population Hoechst High Intensity Objects (%)", "setting": "[5]", "value": "0% and 8%"}, {"measurement": "Population Membrane Permeable-Phenotype (%)", "setting": "[5]", "value": "0% and 1%"}, {"measurement": "Population Mitochondria Different-Phenotype (%)", "setting": "[5]", "value": "1% and 5%"}, {"measurement": "Population Mitotic Cells (%)", "setting": "[5]", "value": "37% and 50%"}, {"measurement": "Population Normal (%)", "setting": "[5]", "value": "99% and 91%"}, {"measurement": "Population Pyknosed Nuclei (%)", "setting": "[5]", "value": "12% and 21%"}, {"measurement": "Population Tubulin-Different-Phenotype (%)", "setting": "[5]", "value": "29% and 46%"}, {"measurement": "Total Cell Count", "setting": "[5]", "value": "126 and 111"}, {"measurement": "Population Apoptotic (%)", "setting": "[6]", "value": "56% and 51%"}, {"measurement": "Population Fragmented Nuclei (%)", "setting": "[6]", "value": "28% and 35%"}, {"measurement": "Population Healthy Nuclei (%)", "setting": "[6]", "value": "60% and 53%"}, {"measurement": "Population Hoechst High Intensity Objects (%)", "setting": "[6]", "value": "11% and 2%"}, {"measurement": "Population Membrane Permeable-Phenotype (%)", "setting": "[6]", "value": "0% and 3%"}, {"measurement": "Population Mitochondria Different-Phenotype (%)", "setting": "[6]", "value": "8% and 2%"}, {"measurement": "Population Mitotic Cells (%)", "setting": "[6]", "value": "43% and 48%"}, {"measurement": "Population Normal (%)", "setting": "[6]", "value": "88% and 97%"}, {"measurement": "Population Pyknosed Nuclei (%)", "setting": "[6]", "value": "11% and 10%"}, {"measurement": "Population Tubulin-Different-Phenotype (%)", "setting": "[6]", "value": "48% and 39%"}, {"measurement": "Total Cell Count", "setting": "[6]", "value": "321 and 261"}]}]}
